Test results as given in publication PMC9014391 (Heliyon, 2022).

Columns and labels:
[1] = tested on: HCT-116^G13D; assay: SRB assay; format: cell-based; conditions: Homo sapiens, 48 h
Procedure, shortened: (§1)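 Sulforhodamine B assay. Cells were plated at 5000–10,000/well according to doubling time, then after 24 h exposed to a 7-point, 2-fold dilution series for 48 h at 37 °C, with paclitaxel as positive control. Cells were TCA-fixed 1 h at 4 °C and stained with 0.4% SRB, with unbound dye removed by 1% acetic acid. Bound dye was dissolved in 10 mM Tris pH 10.4 and read at 540 nm. IC50 was obtained by curve fitting; quadruplicates.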

[2] = tested on: SW-620^G12V; assay: SRB assay; format: cell-based; conditions: Homo sapiens, 48 h
Procedure, shortened: as §1

[3] = tested on: HCT-116^G13D parental derived colonospheres; assay: 3D colonospheres chemotherapy treatment; format: cell-based, Human; conditions: 5-FU 14.7 μM, PMBA 1.7 μM, after ten days of growth
Procedure, shortened: (§2)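 Colonospheres grown from single-cell suspensions at low density in serum-free DMEM/F12 with FGF (10 ng/mL), EGF (20 ng/mL) and B27. Medium was refreshed every 3–4 days, and spheres were passaged by syringe dissociation. After ten days of growth, parental- or CSC-derived colonospheres were exposed to 5-FU (14.7/78 μM) and/or test compound (1.7/2.2 μM). Response was judged by metabolically active cells and sphere dissociation, with phase-contrast imaging.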

[4] = tested on: HCT-116^G13D-CSCs derived colonospheres; assay: 3D colonospheres chemotherapy treatment; format: cell-based, Human; conditions: 5-FU 14.7 μM, even with prolonged exposure
Procedure, shortened: as §2

[5] = tested on: SW-620^G12V-CSC derived colonospheres; assay: 3D colonospheres chemotherapy treatment; format: cell-based, Human; conditions: 5-FU 78 μM, even with prolonged exposure
Procedure, shortened: as §2

[6] = tested on: ABCB1; assay: qRT-PCR after chemotherapy treatment; format: cell-based, Human; conditions: HCT-116^G13D- and SW-620^G12V–CSCs, 48 h; printed '∼4 and 2-fold' for 'ABCB1 and ABCC1'
[7] = tested on: ABCC1; assay: qRT-PCR after chemotherapy treatment; format: cell-based, Human; conditions: HCT-116^G13D- and SW-620^G12V–CSCs, 48 h; printed '∼4 and 2-fold' for 'ABCB1 and ABCC1'
[8] = tested on: ALDH1A1, ALDH1A3 and ALDH3A1; assay: qRT-PCR after chemotherapy treatment; format: cell-based, Human; conditions: HCT-116^G13D and SW-620^G12V, 48 h
Procedure, shortened: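 Parental monolayers and 10-day colonospheres were treated 48 h with 5-FU (14.7/78 μM), test compound (1.7/2.2 μM) or both, with 0.2% DMSO (final) as control. RNA was extracted with Tri-reagent and DNase-treated, then reverse-transcribed. SYBR green qPCR ran 95 °C 2 min, then 40 cycles of 95 °C 5 s/60 °C 5 s, with a final 72 °C 5 min. Expression was normalised to GAPDH.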

[9] = format: in vivo, Balb/c mice
Procedure, shortened: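 Male or unspecified Balb/c mice (20–22 g), fasted overnight, four groups of five. Single oral doses were given in 0.5% DMSO/10% Solutol/water at 10 mL/kg: test compound 20 mg/kg and 5-FU 40 mg/kg, alone or combined. Retro-orbital blood was taken at 0–10 h into EDTA by sparse sampling, two samples per group. Plasma (50 μL) was protein-precipitated with methanol, centrifuged, and the organic layer analysed.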

[10] = tested on: advanced CRC; conditions: background statement, ref not given; cited from earlier work
[11] = Balb/c, mouse, plasma, po, 40 mg

O=c1[nH]cc(F)c(=O)[nH]1 [5-FU, 5-Fluorouracil]
IC50 [1]: 14.8 µM | IC50 [2]: 78.3 µM | response of colonospheres to treatment [3]: sensitive | response of colonospheres to treatment [4]: resistant | response of colonospheres to treatment [5]: resistant | ABCB1 expression, fold down regulated [6]: did not alter the expression | ABCC1 expression, fold down regulated [7]: did not alter the expression | ALDH1A1, ALDH1A3 and ALDH3A1 expression [8]: did not alter the expression | Vd ([9]; 5-FU alone, oral 40 mg): 56.32 L/kg | AUC(0-inf) [9, 11]: 1140 ng·h/mL | AUC(0-t) [9, 11]: 1110 ng·h/mL | Cmax [9, 11]: 2450 ng/mL | half-life [9, 11]: 66 min | curative accountability [10]: 10–15%
